Test results from ChEMBL document CHEMBL3751694, “1-Piperazinylphthalazines as potential VEGFR-2 inhibitors and anticancer agents: Synthesis and in vitro biological evaluation” (Eur J Med Chem, 2016).

Legend:
Type in all cases: functional
[1] = Growth inhibition of human BT549 cells at 10 uM after 48 hrs by SRB method; settings: BT-549, 48 h, read-out: GI
Summary of the method: (§1)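 NCI 56-line primary screen at a single 10^-5 M concentration. Cells grown in RPMI 1640 with 5% FBS and 2 mM L-glutamine, plated at 5000–40,000 cells/well, then preincubated for 24 h. Exposure was 48 h at 37 °C and 5% CO2. Adherent cells were fixed with cold TCA at 10% final, suspension cells at 16%. Staining used 0.4% SRB, read at 515 nm. Results are % growth inhibition relative to control.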

[2] = Growth inhibition of human PC3 cells at 10 uM after 48 hrs by SRB method; settings: PC-3, 48 h, read-out: GI; summary of the method: as §1
[3] = Growth inhibition of human UO31 cells at 10 uM after 48 hrs by SRB method; settings: UO-31, 48 h, read-out: GI
Summary of the method: (§2)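 NCI 56-line screen, single-dose primary assay at 10^-5 M. Cells grown in RPMI 1640 with 5% FBS and 2 mM L-glutamine, plated at 5000–40,000 cells/well and held 24 h at 37 °C, 5% CO2 before drug addition. Compound was given from DMSO stock, exposure 48 h, then TCA fixation and SRB staining with absorbance at 515 nm. % growth is taken relative to time-zero and untreated controls.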

[4] = tested on: A498; assay: Growth inhibition of human A498 cells at 10 uM after 48 hrs by SRB method; settings: A498, 48 h, read-out: GI; summary of the method: as §1
[5] = Growth inhibition of human IGROV1 cells at 10 uM after 48 hrs by SRB method; settings: IGROV-1, 48 h, read-out: GI; summary of the method: as §1
[6] = tested on: SK-MEL-5; assay: Growth inhibition of human SK-MEL-5 cells at 10 uM after 48 hrs by SRB method; settings: SK-MEL-5, 48 h, read-out: GI; summary of the method: as §1
[7] = tested on: HT-29; assay: Growth inhibition of human HT-29 cells at 10 uM after 48 hrs by SRB method; settings: HT-29, 48 h, read-out: GI; summary of the method: as §1
[8] = Growth inhibition of human COLO205 cells at 10 uM after 48 hrs by SRB method; settings: COLO 205, 48 h, read-out: GI; summary of the method: as §1
[9] = tested on: NCI-H522; assay: Growth inhibition of human NCI-H522 cells at 10 uM after 48 hrs by SRB method; settings: NCI-H522, 48 h, read-out: GI; summary of the method: as §1
[10] = Growth inhibition of human HOP92 cells at 10 uM after 48 hrs by SRB method; settings: HOP-92, 48 h, read-out: GI; summary of the method: as §1
[11] = tested on: SR; assay: Growth inhibition of human SR cells at 10 uM after 48 hrs by SRB method; settings: read-out: GI; summary of the method: as §1
[12] = Growth inhibition of human […] cells at 10 uM after 48 hrs by SRB method; settings: read-out: GI; summary of the method: as §1
[13] = Growth inhibition of human MOLT4 cells at 10 uM after 48 hrs by SRB method; settings: MOLT-4, 48 h, read-out: GI; summary of the method: as §1
[14] = tested on: T47D; assay: Growth inhibition of human T47D cells at 10 uM after 48 hrs by SRB method; settings: read-out: GI; summary of the method: as §2
[15] = tested on: MDA-MB-468; assay: Growth inhibition of human MDA-MB-468 cells at 10 uM after 48 hrs by SRB method; settings: MDA-MB-468, 48 h, read-out: GI; summary of the method: as §1
[16] = tested on: MDA-MB-231; assay: Growth inhibition of human MDA-MB-231 cells at 10 uM after 48 hrs by SRB method; settings: MDA-MB-231, 48 h, read-out: GI; summary of the method: as §1
[17] = tested on: MCF7; assay: Growth inhibition of human MCF7 cells at 10 uM after 48 hrs by SRB method; settings: MCF7, 48 h, read-out: GI; summary of the method: as §1
[18] = Growth inhibition of human TK10 cells at 10 uM after 48 hrs by SRB method; settings: TK-10, 48 h, read-out: GI; summary of the method: as §2
[19] = tested on: SN12C; assay: Growth inhibition of human SN12C cells at 10 uM after 48 hrs by SRB method; settings: read-out: GI; summary of the method: as §1
[20] = tested on: ACHN; assay: Growth inhibition of human ACHN cells at 10 uM after 48 hrs by SRB method; settings: read-out: GI; summary of the method: as §1
[21] = tested on: NCI/ADR-RES; assay: Growth inhibition of human NCI/ADR-RES cells at 10 uM after 48 hrs by SRB method; settings: read-out: GI; summary of the method: as §1
[22] = Growth inhibition of human OVCAR8 cells at 10 uM after 48 hrs by SRB method; settings: OVCAR-8, 48 h, read-out: GI; summary of the method: as §1
[23] = Growth inhibition of human UACC62 cells at 10 uM after 48 hrs by SRB method; settings: UACC-62, 48 h, read-out: GI; summary of the method: as §2
[24] = Growth inhibition of human UACC257 cells at 10 uM after 48 hrs by SRB method; settings: UACC-257, 48 h, read-out: GI; summary of the method: as §2
[25] = tested on: SK-MEL-2; assay: Growth inhibition of human SK-MEL-2 cells at 10 uM after 48 hrs by SRB method; settings: SK-MEL-2, 48 h, read-out: GI; summary of the method: as §1
[26] = tested on: M14; assay: Growth inhibition of human M14 cells at 10 uM after 48 hrs by SRB method; settings: M14, 48 h, read-out: GI; summary of the method: as §1
[27] = Growth inhibition of human HCT15 cells at 10 uM after 48 hrs by SRB method; settings: HCT-15, 48 h, read-out: GI; summary of the method: as §1
[28] = Growth inhibition of human HCT116 cells at 10 uM after 48 hrs by SRB method; settings: HCT-116, 48 h, read-out: GI; summary of the method: as §1
[29] = tested on: NCI-H460; assay: Growth inhibition of human NCI-H460 cells at 10 uM after 48 hrs by SRB method; settings: NCI-H460, 48 h, read-out: GI; summary of the method: as §1
[30] = tested on: NCI-H226; assay: Growth inhibition of human NCI-H226 cells at 10 uM after 48 hrs by SRB method; settings: NCI-H226, 48 h, read-out: GI; summary of the method: as §1
[31] = tested on: A549; assay: Growth inhibition of human A549 cells at 10 uM after 48 hrs by SRB method; settings: A549, 48 h, read-out: GI; summary of the method: as §1
[32] = tested on: K562; assay: Growth inhibition of human K562 cells at 10 uM after 48 hrs by SRB method; settings: K562, 48 h, read-out: GI; summary of the method: as §1
[33] = Growth inhibition of human HL-60(TB) cells at 10 uM after 48 hrs by SRB method; settings: HL-60, 48 h, read-out: GI
Summary of the method: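 NCI single-dose primary screen at 10^-5 M, 48 h exposure. Cells grown in RPMI 1640 with 5% FBS and 2 mM L-glutamine. Suspension cells fixed in situ with TCA (final 16%), stained with SRB, absorbance read at 515 nm. Percent growth inhibition calculated against time-zero and untreated control plates.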

[34] = tested on: CCRF-CEM; assay: Growth inhibition of human CCRF-CEM cells at 10 uM after 48 hrs by SRB method; settings: read-out: GI; summary of the method: as §1
[35] = Growth inhibition of human Caki1 cells at 10 uM after 48 hrs by SRB method; settings: CAKI-1, 48 h, read-out: GI; summary of the method: as §1
[36] = tested on: 786-0; assay: Growth inhibition of human 786-0 cells at 10 uM after 48 hrs by SRB method; settings: 786-0, 48 h, read-out: GI; summary of the method: as §1
[37] = Growth inhibition of human SF268 cells at 10 uM after 48 hrs by SRB method; settings: SF-268, 48 h, read-out: GI; summary of the method: as §1
[38] = tested on: KM12; assay: Growth inhibition of human KM12 cells at 10 uM after 48 hrs by SRB method; settings: KM12, 48 h, read-out: GI; summary of the method: as §1

| Compound | inhibition of growth at 10 µM [1] [%] | inhibition of growth at 10 µM [2] [%] | inhibition of growth at 10 µM [3] [%] | inhibition of growth at 10 µM [4] [%] | inhibition of growth at 10 µM [6] [%] | inhibition of growth at 10 µM [7] [%] | inhibition of growth at 10 µM [8] [%] | inhibition of growth at 10 µM [9] [%] | inhibition of growth at 10 µM [10] [%] | inhibition of growth at 10 µM [11] [%] | inhibition of growth at 10 µM [12] [%] | inhibition of growth at 10 µM [13] [%] | inhibition of growth at 10 µM [14] [%] | inhibition of growth at 10 µM [15] [%] | inhibition of growth at 10 µM [16] [%] | inhibition of growth at 10 µM [18] [%] | inhibition of growth at 10 µM [22] [%] | inhibition of growth at 10 µM [23] [%] | inhibition of growth at 10 µM [26] [%] | inhibition of growth at 10 µM [27] [%] | further results |
| --- | --- | --- | --- | --- | --- | --- | --- | --- | --- | --- | --- | --- | --- | --- | --- | --- | --- | --- | --- | --- | --- |
| CC(=O)c1sc(NC(=O)CN2CCN(c3nnc(-c4ccccc4)c4ccccc34)CC2)nc1C | 34 | 53 | 43 | 45 | 33 | 31 | 30 | 41 | 70 | 49 | 45 | 52 | 81 | 49 | 41 | – | – | – | – | – | inhibition of growth at 10 µM [5]: 40% |
| O=C(CN1CCN(c2nnc(-c3ccccc3)c3ccccc23)CC1)Nc1nc(-c2ccccc2)cs1 | 40 | 62 | 90 | 54 | 77 | 34 | 54 | 58 | 47 | 57 | 56 | 70 | 85 | 59 | 38 | 30 | 44 | 44 | 44 | 51 | inhibition of growth at 10 µM [17]: 53%; inhibition of growth at 10 µM [19]: 32%; inhibition of growth at 10 µM [20]: 31%; inhibition of growth at 10 µM [21]: 45%; inhibition of growth at 10 µM [24]: 48%; inhibition of growth at 10 µM [25]: 40%; inhibition of growth at 10 µM [28]: 38%; inhibition of growth at 10 µM [29]: 45%; inhibition of growth at 10 µM [30]: 38%; inhibition of growth at 10 µM [31]: 48%; inhibition of growth at 10 µM [32]: 50%; inhibition of growth at 10 µM [33]: 50%; inhibition of growth at 10 µM [34]: 53% |
| CCOC(=O)c1sc(NC(=O)CN2CCN(c3nnc(-c4ccccc4)c4ccccc34)CC2)nc1C | 33 | 57 | 46 | 37 | 33 | 50 | 34 | 64 | 38 | 64 | 53 | 59 | 68 | 49 | 49 | 36 | 33 | 34 | 32 | 44 | inhibition of growth at 10 µM [35]: 35%; inhibition of growth at 10 µM [36]: 31%; inhibition of growth at 10 µM [37]: 32%; inhibition of growth at 10 µM [38]: 30%; inhibition of growth at 10 µM [31]: 33%; inhibition of growth at 10 µM [32]: 34%; inhibition of growth at 10 µM [33]: 43%; inhibition of growth at 10 µM [34]: 34% |
